Data: ChEMBL document CHEMBL5058577, “EUbOPEN Chemogenomics Library 2 (Multiplex)” (2022)

Tested on: U2OS
Assay: Multiplex assay against U2OS
Format: toxicity, cell-based
Conditions: human
How it was run: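 Cells stained live at seeding with Hoechst33342, BioTracker Green Microtubule Cytoskeleton Dye, MitoTracker Red and Annexin V Alexa Fluor 680 were imaged on a CQ1 microscope at 37°C and 5% CO2 after compound addition. Their classification by CellPathfinder machine-learning gating ran from Hoechst high-intensity objects versus normal cells, to healthy, pyknosed or fragmented nuclei among normal cells, to mitotic or apoptotic among pyknosed cells. Tubulin, mitochondrial-mass and membrane-permeability phenotypes are per cents of healthy-nucleus cells.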

[1] = 12 h, 1 µM, compound concentration 1 uM, replicate 1
[2] = 12 h, 1 µM, compound concentration 1 uM, replicate 2
[3] = 12 h, 10 µM, compound concentration 10 uM, replicate 1
[4] = 12 h, 10 µM, compound concentration 10 uM, replicate 2
[5] = 24 h, 1 µM, compound concentration 1 uM, replicate 1
[6] = 24 h, 1 µM, compound concentration 1 uM, replicate 2
[7] = 24 h, 10 µM, compound concentration 10 uM, replicate 1
[8] = 24 h, 10 µM, compound concentration 10 uM, replicate 2
[9] = 48 h, 1 µM, compound concentration 1 uM, replicate 1
[10] = 48 h, 1 µM, compound concentration 1 uM, replicate 2
[11] = 48 h, 10 µM, compound concentration 10 uM, replicate 1
[12] = 48 h, 10 µM, compound concentration 10 uM, replicate 2

Structure (SMILES): Cc1cc(=O)n(C)c2cc(N3C(=O)CC[C@H](NS(=O)(=O)CC(C)C)[C@H]3c3ccc(Cl)cc3)ccc12
- Population Apoptotic (%) [1]: 87%
- Population Fragmented Nuclei (%) [1]: 24%
- Population Healthy Nuclei (%) [1]: 66%
- Population Hoechst High Intensity Objects (%) [1]: 3%
- Population Membrane Permeable-Phenotype (%) [1]: 3%
- Population Mitochondria Different-Phenotype (%) [1]: 1%
- Population Mitotic Cells (%) [1]: 12%
- Population Normal (%) [1]: 96%
- Population Pyknosed Nuclei (%) [1]: 9%
- Population Tubulin-Different-Phenotype (%) [1]: 1%
- Total Cell Count [1]: 263
- Population Apoptotic (%) [2]: 63%
- Population Fragmented Nuclei (%) [2]: 21%
- Population Healthy Nuclei (%) [2]: 68%
- Population Hoechst High Intensity Objects (%) [2]: 1%
- Population Membrane Permeable-Phenotype (%) [2]: 2%
- Population Mitochondria Different-Phenotype (%) [2]: 2%
- Population Mitotic Cells (%) [2]: 36%
- Population Normal (%) [2]: 98%
- Population Pyknosed Nuclei (%) [2]: 10%
- Total Cell Count [2]: 110
- Population Apoptotic (%) [3]: 57%
- Population Fragmented Nuclei (%) [3]: 21%
- Population Healthy Nuclei (%) [3]: 55%
- Population Hoechst High Intensity Objects (%) [3]: 5%
- Population Membrane Permeable-Phenotype (%) [3]: 63%
- Population Mitochondria Different-Phenotype (%) [3]: 44%
- Population Mitotic Cells (%) [3]: 42%
- Population Normal (%) [3]: 94%
- Population Pyknosed Nuclei (%) [3]: 23%
- Population Tubulin-Different-Phenotype (%) [3]: 65%
- Total Cell Count [3]: 240
- Population Fragmented Nuclei (%) [4]: 16%
- Population Healthy Nuclei (%) [4]: 60%
- Population Hoechst High Intensity Objects (%) [4]: 3%
- Population Membrane Permeable-Phenotype (%) [4]: 35%
- Population Mitochondria Different-Phenotype (%) [4]: 68%
- Population Normal (%) [4]: 96%
- Population Tubulin-Different-Phenotype (%) [4]: 60%
- Total Cell Count [4]: 83
- Population Apoptotic (%) [5]: 74%
- Population Fragmented Nuclei (%) [5]: 20%
- Population Healthy Nuclei (%) [5]: 68%
- Population Hoechst High Intensity Objects (%) [5]: 3%
- Population Membrane Permeable-Phenotype (%) [5]: 6%
- Population Mitochondria Different-Phenotype (%) [5]: 3%
- Population Mitotic Cells (%) [5]: 25%
- Population Normal (%) [5]: 96%
- Population Pyknosed Nuclei (%) [5]: 11%
- Population Tubulin-Different-Phenotype (%) [5]: 4%
- Total Cell Count [5]: 322
- Population Apoptotic (%) [6]: 82%
- Population Fragmented Nuclei (%) [6]: 18%
- Population Healthy Nuclei (%) [6]: 69%
- Population Hoechst High Intensity Objects (%) [6]: 1%
- Population Membrane Permeable-Phenotype (%) [6]: 9%
- Population Mitochondria Different-Phenotype (%) [6]: 2%
- Population Mitotic Cells (%) [6]: 17%
- Population Normal (%) [6]: 98%
- Population Tubulin-Different-Phenotype (%) [6]: 6%
- Total Cell Count [6]: 146
- Population Apoptotic (%) [7]: 71%
- Population Fragmented Nuclei (%) [7]: 20%
- Population Healthy Nuclei (%) [7]: 56%
- Population Hoechst High Intensity Objects (%) [7]: 5%
- Population Membrane Permeable-Phenotype (%) [7]: 25%
- Population Mitochondria Different-Phenotype (%) [7]: 40%
- Population Mitotic Cells (%) [7]: 28%
- Population Normal (%) [7]: 94%
- Population Pyknosed Nuclei (%) [7]: 23%
- Population Tubulin-Different-Phenotype (%) [7]: 28%
- Total Cell Count [7]: 262
- Population Apoptotic (%) [8]: 81%
- Population Fragmented Nuclei (%) [8]: 26%
- Population Healthy Nuclei (%) [8]: 62%
- Population Hoechst High Intensity Objects (%) [8]: 2%
- Population Membrane Permeable-Phenotype (%) [8]: 36%
- Population Mitochondria Different-Phenotype (%) [8]: 59%
- Population Mitotic Cells (%) [8]: 18%
- Population Normal (%) [8]: 97%
- Population Pyknosed Nuclei (%) [8]: 10%
- Population Tubulin-Different-Phenotype (%) [8]: 50%
- Total Cell Count [8]: 108
- Population Apoptotic (%) [9]: 77%
- Population Fragmented Nuclei (%) [9]: 14%
- Population Healthy Nuclei (%) [9]: 73%
- Population Hoechst High Intensity Objects (%) [9]: 1%
- Population Membrane Permeable-Phenotype (%) [9]: 4%
- Population Mitochondria Different-Phenotype (%) [9]: 3%
- Population Mitotic Cells (%) [9]: 22%
- Population Normal (%) [9]: 98%
- Population Pyknosed Nuclei (%) [9]: 11%
- Population Tubulin-Different-Phenotype (%) [9]: 2%
- Total Cell Count [9]: 508
- Population Apoptotic (%) [10]: 95%
- Population Fragmented Nuclei (%) [10]: 15%
- Population Membrane Permeable-Phenotype (%) [10]: 6%
- Population Mitochondria Different-Phenotype (%) [10]: 5%
- Population Mitotic Cells (%) [10]: 5%
- Population Pyknosed Nuclei (%) [10]: 10%
- Population Tubulin-Different-Phenotype (%) [10]: 4%
- Total Cell Count [10]: 199
- Population Apoptotic (%) [11]: 84%
- Population Fragmented Nuclei (%) [11]: 25%
- Population Healthy Nuclei (%) [11]: 51%
- Population Hoechst High Intensity Objects (%) [11]: 6%
- Population Membrane Permeable-Phenotype (%) [11]: 15%
- Population Mitochondria Different-Phenotype (%) [11]: 15%
- Population Mitotic Cells (%) [11]: 15%
- Population Normal (%) [11]: 93%
- Population Pyknosed Nuclei (%) [11]: 22%
- Population Tubulin-Different-Phenotype (%) [11]: 10%
- Total Cell Count [11]: 331
- Population Apoptotic (%) [12]: 71%
- Population Fragmented Nuclei (%) [12]: 21%
- Population Healthy Nuclei (%) [12]: 60%
- Population Hoechst High Intensity Objects (%) [12]: 5%
- Population Membrane Permeable-Phenotype (%) [12]: 30%
- Population Mitochondria Different-Phenotype (%) [12]: 35%
- Population Mitotic Cells (%) [12]: 28%
- Population Normal (%) [12]: 94%
- Population Pyknosed Nuclei (%) [12]: 18%
- Population Tubulin-Different-Phenotype (%) [12]: 23%
- Total Cell Count [12]: 120
